Source: PubChem (The Scripps Research Institute Molecular Screening Center)
The list is not random: actives were taken first. Their share in the collection is about 4.2%.
TAAR1 antag = antagonists of human TAAR1. CHO RD-HGA16 TAAR1, Fluo-8 calcium fluorescence, antagonist. inhibition, % at 3 µM. actives 1.5% (n = 360,000);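 active = inhibition above a per-plate cutoff, the mean inhibition of test compounds on that plate plus 3 SD, cut at about 49% in these data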;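 also: 0% = DMSO plus EC80 beta-PEA response and 100% = DMSO alone without agonist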
Target sequence (Q96RJ0 whole entry, looked up): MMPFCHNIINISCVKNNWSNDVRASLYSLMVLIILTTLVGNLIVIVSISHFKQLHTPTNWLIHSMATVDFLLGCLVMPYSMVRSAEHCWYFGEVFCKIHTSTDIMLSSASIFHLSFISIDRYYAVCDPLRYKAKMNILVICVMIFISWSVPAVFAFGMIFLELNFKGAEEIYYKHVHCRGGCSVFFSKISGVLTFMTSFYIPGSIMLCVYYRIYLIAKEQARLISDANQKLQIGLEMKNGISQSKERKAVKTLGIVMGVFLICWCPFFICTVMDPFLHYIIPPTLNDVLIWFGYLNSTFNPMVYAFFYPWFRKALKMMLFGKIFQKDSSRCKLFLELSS
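test system = CHO RD-HGA16 cells bearing hTAAR1 | replication = singlicate | controls = DMSO-only wells and EC80 β-PEA-stimulated wells | reagent = EC80 β-phenethylamine stimulus | read-out basis = percent inhibition of PEA-evoked calcium signal, max/basal emission ratio | schedule = seeding 17-24 h prior, 75-min 37 °C, 30-min RT dye loading | signal = kinetic Fluo-8 calcium fluorescence measurement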
CHO parental Ca = signal in parental CHO cells, OX1R antagonist counter-screen; parental CHO-K1, ATP-induced calcium, Fluo-8 fluorescence; inhibition, % at 5.6 µM; actives 0.63% (n = 330,000); AID 463079;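 active = inhibition above that plate's mean sample inhibition plus 3 SD, cut at about 26% in these data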;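 also: 0% = ATP-challenged DMSO wells and 100% = DMSO wells without ATP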
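material = parental CHO cells | also added = ATP as calcium-mobilizing challenge | dosing = single point at 5.6 µM | detection = intracellular calcium via Fluo-8 no-wash fluorescent dye | read-out = % inhibition | benchmarks = low control ATP plus DMSO, high control DMSO only | repeats = one well per compound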
OX1R antag-1 = OX1R (human) antagonism. O43613. OX1R-expressing cells, FRET antagonist read-out. inhibition, % at 6.6 µM. AID 485270. actives 1.8% (n = 330,000); in the data active = inhibition mostly above about 38%, no sharp cut-off; inactive = mostly below about 40%;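 also: 0% = agonist challenge alone and 100% = reference antagonist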
Target sequence (O43613 whole entry, looked up): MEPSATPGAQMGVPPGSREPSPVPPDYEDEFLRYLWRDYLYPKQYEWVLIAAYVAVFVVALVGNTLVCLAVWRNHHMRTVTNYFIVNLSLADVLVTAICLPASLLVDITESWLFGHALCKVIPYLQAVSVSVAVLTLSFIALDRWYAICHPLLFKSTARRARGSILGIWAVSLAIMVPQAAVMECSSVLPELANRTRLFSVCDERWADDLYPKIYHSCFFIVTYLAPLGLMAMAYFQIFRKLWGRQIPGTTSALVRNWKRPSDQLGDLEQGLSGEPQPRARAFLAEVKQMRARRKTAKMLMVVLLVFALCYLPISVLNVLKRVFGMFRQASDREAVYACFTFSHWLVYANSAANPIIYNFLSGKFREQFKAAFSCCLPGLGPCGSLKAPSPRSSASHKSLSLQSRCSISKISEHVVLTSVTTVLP
TAAR1 ag = agonists of human TAAR1 | Q96RJ0 | CHO RD-HGA16 TAAR1, Fluo-8 calcium fluorescence; vehicle wells 0%, saturating PEA agonist 100% | activation, % at 3 µM | actives 0.99% (n = 360,000);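 active = activation above the mean activation of all test compounds in the run plus 3 SD, cut at about 38% in these data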
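test system = CHO RD-HGA16 cells carrying human TAAR1 plus Gα16 | schedule = 17-24 h seeding, 75 min 37 °C dye, 30 min RT | compound dosing = 3 µM single concentration | control set = DMSO and PEA EC100 | replicates = n 1 | signal = Fluo-8 fluorescence, 5 s baseline then 140 s kinetic read | measure = percent activation vs PEA EC100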
OX1R antag-2 = blocks the human orexin 1 receptor | O43613 | CHO/OX1R cells, Fluo-8 calcium fluorescence, orexin A | inhibition, % at 5 µM | actives 0.43% (n = 330,000);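 active = inhibition above its plate's threshold, mean inhibition of all tested compounds on the plate plus 3 SD, cut at about 37% in these data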;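 also: 0% = orexin A challenge wells and 100% = SB-334867-A antagonist wells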
GalR3 antag = antagonists of human GalR3. HEK293 GalR3-CNG cAMP membrane potential fluorescence; galR3 body fused to GalR1 C-terminus. inhibition, % at 3 µM. actives 0.44% (n = 360,000);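 active = inhibition above the screen-wide average plus 3 SD, cut at about 13% in these data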;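 also: forskolin and galanin both at EC90 stimulate the cells; cAMP rise reported by CNG channel membrane potential dye signal; 0% = forskolin plus galanin with DMSO and 100% = forskolin alone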
nonsel antag count = nonselective antagonist in TAAR1 antagonist counter-screen; actives 77% (n = 2,400); shares compounds with TAAR1 antag; counterscreen cell line, calcium fluorescence, antagonist mode; AID 651780; inhibition, % at 3 µM; in the data active = inhibition above about 22%;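 also: CHO-Ga16 host cells stimulated with ATP at an EC80 level; 0% = agonist EC80 plus vehicle and 100% = vehicle without agonist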
TAAR1 ant conf = confirmation of human TAAR1 antagonists. actives 40% (n = 2,400). inhibition, % at 3 µM. TAAR1-expressing cells, fluorescence antagonist read-out. shares compounds with TAAR1 antag. AID 651785; in the data active = inhibition above about 49%;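 also: CHO-Ga16 host cells challenged with agonist PEA near its EC80; 0% = agonist at EC80 plus vehicle and 100% = vehicle with no agonist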
Ga16 nonsel ag = counter-screen for TAAR1 antagonists: nonselective Ga16 agonists; shares compounds with TAAR1 antag; Ga16-expressing cells, calcium fluorescence, agonist counterscreen; activation, % at 3 µM; actives 18% (n = 2,400); in the data active = activation above about 12%;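 also: 0% = vehicle wells and 100% = saturating stimulus response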
TAAR1 ag count = activates human TAAR1 in antagonist counter-screen; hTAAR1 cell line, fluorescence activation, agonist mode; shares compounds with TAAR1 antag; activation, % at 3 µM; actives 2% (n = 2,400); in the data active = activation above about 37%;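 also: CHO cells stably expressing TAAR1 with calcium dye readout; 0% = DMSO vehicle and 100% = full agonist response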
* hit, by the source's call; x = not tested or not shown.

SMILES | TAAR1 antag | CHO parental Ca | OX1R antag-1 | TAAR1 ag | OX1R antag-2 | GalR3 antag | nonsel antag count | TAAR1 ant conf | Ga16 nonsel ag | TAAR1 ag count
COc1ccc(O)c(-c2c(-c3ccc(Cl)cc3)n[nH]c2C)c1 | 5.6 | -14.9 | 36.0 | 2.5 | -24.2 | 0.7 | x | x | x | x
Cc1nn(CC(=O)N2CCc3ccccc3C2)c(C)c1Cl | -0.2 | -14.7 | 2.4 | 6.1 | 9.7 | 3.7 | x | x | x | x
Nc1c(C(=O)NCC2CCCO2)sc2nc3c(c(-c4ccco4)c12)CC/C3=C\c1ccco1 (stereo not drawn) | 52.9* | x | x | 16.4 | x | -5.1 | -2.3 | 0.3 | 2.8 | 1.7
O=C1CCCN1CCCNS(=O)(=O)c1cccs1 | -9.2 | -3.1 | 4.0 | 17.1 | -9.9 | -1.5 | x | x | x | x
CC(=O)CCc1ccc(OCC(=O)Nc2cccc(S(=O)(=O)N(C)c3ccccc3)c2)cc1 | 74.0* | x | x | 10.3 | x | -5.3 | 35.5* | 52.2* | 10.8 | 8.1
Cn1c(-c2c(N)n(CCc3ccccc3)c3nc4ccccc4nc23)nc2ccccc21 | x | -3.8 | 18.0 | x | -9.4 | x | x | x | x | x
Cc1cc(Br)ccc1NC(=O)c1ccccc1-c1ccccc1 | 57.0* | -35.5 | 28.9 | 0.5 | -54.0 | -4.5 | 2.7 | 0.9 | 2.5 | 2.0
O=[N+]([O-])c1cc(-n2cccc2)ccc1N1CCOCC1 | 59.6* | -9.4 | 20.7 | 13.1 | 2.8 | 1.6 | 27.5* | 39.9 | 10.3 | 10.9
Cc1cccc(N(C)S(=O)(=O)c2c[nH]c3ccc([N+](=O)[O-])cc23)c1 | 56.6* | 4.6 | 15.5 | 3.7 | -3.1 | -7.7 | 31.7* | 43.4 | 4.7 | 1.1
CCN(C(=O)c1cnc(OC)cc1C(F)(F)F)c1ccc(Cl)cc1 | -40.9 | -20.4 | 5.9 | 0.1 | -22.2 | -2.5 | x | x | x | x
COc1ccccc1/C=C/C(=O)NC(=S)NCC1CCCO1 (stereo not drawn) | 74.1* | -9.4 | 3.0 | 6.1 | -7.2 | -2.4 | 27.0* | 52.0* | 4.8 | 6.7
CC(=O)c1ccc(N2CCN(CC(O)COCc3ccco3)CC2)cc1 (stereo not drawn) | 9.7 | -7.8 | 30.1 | 0.9 | -18.5 | 0.3 | x | x | x | x
COc1ccc(-c2cc(NC(=O)Cc3c[nH]c4ccccc34)ccc2Nc2cccnc2)cc1F | 89.6* | x | x | 20.0 | x | -4.7 | 39.3* | 65.3* | 10.2 | 12.3
CC1CC1C(=O)OCC(=O)NC(=O)c1ccc(C(C)(C)C)cc1 (stereo not drawn) | 9.9 | -7.2 | 10.2 | 17.8 | -21.8 | -1.0 | x | x | x | x
COc1ccc(CCn2c(C)cc3c(c2=O)C(c2ccc4c(c2)OCO4)C(C#N)=C(N)O3)cc1OC (stereo not drawn) | 52.8* | -8.0 | 14.9 | 2.5 | -22.2 | -1.4 | 28.6* | 36.6 | 4.3 | 3.9
Cc1cc(Cl)ccc1C(=O)C1CCCN(C(=O)c2cccc(N3CCCC3=O)c2)C1 (stereo not drawn) | 0.2 | -32.1 | 13.9 | -0.7 | -22.1 | 0.6 | x | x | x | x
O=C(c1ccccc1F)N1CCN(c2ccc([N+](=O)[O-])c(NCC3CCCO3)c2)CC1 (stereo not drawn) | 19.4 | -22.7 | 22.0 | 1.4 | -24.2 | -4.8 | x | x | x | x
COc1ccc(CNC(=O)c2cc(C3CC3)nc3c2cnn3C(C)C)cc1 | 50.4* | -8.6 | 4.7 | 5.4 | -32.5 | -1.6 | 12.4 | 22.4 | 3.1 | -0.9
Cc1ccc(NC(=O)c2ccc(S(=O)(=O)N3CCC(C)CC3)cc2)cc1 | 79.0* | -2.6 | 6.1 | 29.4 | -11.7 | -4.7 | 0.3 | -4.4 | 1.5 | -1.9
COC(=O)c1nccnc1N | 102.7* | x | x | -2.4 | x | -4.4 | 2.6 | 1.4 | 0.8 | 3.4
Cc1cc(C(=O)O)c2ccccc2n1 | 5.7 | -6.3 | -5.0 | -0.5 | -13.2 | 1.4 | x | x | x | x
O=C(Nc1cccc(Cl)c1)N1CCc2ccccc2C1 | 14.2 | -8.5 | 12.9 | 30.9 | -16.6 | -8.1 | x | x | x | x
O=C(NC1CCCCC1)C1CCN(S(=O)(=O)c2cccc3nsnc23)CC1 | -13.2 | 0.2 | 14.7 | 17.3 | 1.4 | 1.8 | x | x | x | x
CC1(C)Cc2nc3scc(NC(=O)c4ccccc4)c3cc2CO1 | -3.8 | -10.3 | 11.0 | 1.1 | -26.3 | -1.4 | x | x | x | x
Cc1cc(C(=O)CN2C(=O)C(=O)N(Cc3ccccc3)C2=O)c(C)n1Cc1ccccc1 | 18.1 | 2.2 | 5.5 | 7.4 | 8.8 | -6.8 | x | x | x | x
SMILES | TAAR1 antag | CHO parental Ca | OX1R antag-1 | TAAR1 ag | OX1R antag-2 | GalR3 antag | nonsel antag count | TAAR1 ant conf | Ga16 nonsel ag | TAAR1 ag count
CCOC(=O)C1=C(COC(=O)/C=C/c2ccc(O)c(OC)c2)NC(=O)NC1C (stereo not drawn) | 61.9* | -13.9 | 4.5 | 25.9 | -0.7 | 0.5 | 28.4* | 51.2* | 12.9* | 19.7
CCO[C@@H]1OC(C(=O)NCc2ccccc2)=C[C@H](C(C)(C)C)[C@H]1CCCO | 7.8 | -6.9 | 11.7 | 10.3 | 12.4 | -6.2 | x | x | x | x
CCO[C@@H]1OC(C(=O)Nc2ccccc2)=C[C@H](c2ccc3c(c2)OCO3)[C@H]1CCCO | 49.3* | -3.4 | 15.2 | 19.4 | -24.9 | -5.0 | 19.0 | 24.6 | 6.3 | 6.7
COc1cccc(CN(C)C(=O)c2cc(-c3cccs3)nc3ccccc23)c1 | 76.1* | -25.6 | 36.4 | 9.9 | -24.1 | -0.4 | 35.3* | 58.3* | 10.3 | 12.6
CCCCOc1cccc2c(=O)n(CC(=O)Nc3ccc4c(c3)OCCO4)ccc12 | 71.3* | x | x | 20.6 | x | -5.1 | 43.4* | 88.1* | 13.1* | 28.4
CCn1c(SCC(=O)c2ccc3c(c2)OCCO3)nnc1-c1ccco1 | -4.6 | -14.5 | 57.7 | 5.3 | -0.7 | -4.5 | x | x | x | x
O=C(Nc1ccc(N2CCOCC2)c(Cl)c1)c1ccc(F)cc1 | 62.9* | -11.2 | 10.6 | 13.8 | -12.4 | 0.1 | 18.0 | 29.0 | 10.5 | 8.1
CN1c2ccccc2C(C)(C)C12CC(c1ccc(S(=O)(=O)N3CCCCC3)cc1)=NO2 (stereo not drawn) | -15.8 | -0.1 | -1.7 | 3.3 | -35.6 | -2.1 | x | x | x | x
CCOC(=O)/C(C#N)=C/Nc1cc(OC)ccc1OC | -8.8 | -17.8 | 6.7 | 5.2 | -31.3 | -2.5 | x | x | x | x
